In assay [1] the target is FAK (Homo sapiens, UniProt Q05397). In words: Surface plasmon resonance. The format is binding. The essentials:
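Biacore S200 at 25°C, with running buffer 1% DMSO/1x PBS-P+ (filtered, degassed) at 30 μL/min. FAK at 20 μg/mL in 10 mM sodium acetate pH 5.0 was amine-coupled to a CM5 chip, targeting 5000 RU, with unmodified flow cell 1 as reference. Peptide analyte: ≥5 concentrations (100 nM–100 μM) plus a repeat and a blank, multi-cycle. Association 180 s, dissociation 600 s. Regeneration with 10 mM glycine pH 2.5 for 30 s. KD from 1:1 Langmuir fit.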

Assay [2] has as its system MDA-MB-231 cells. In words: qPCR gene expression. The assay is classed as cell-based. The settings on record: for expression of NANOG target genes (FABP5, POSTN, NRP2, PIN1, TAGLN) / expression of epithelial cell markers cytokeratin 18 and 19 (KRT18 and KRT19): MDA-MB-231, 7 days of treatment, n=3; for expression of NANOG target genes (FABP5, POSTN, NRP2, PIN1, TAGLN): compared to vehicle or aScr-pep. A digest of the protocol: (§1)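 Cells were treated for 7 days with test peptide, cytosolic-tail peptide alone, scrambled peptide or vehicle, then analysed by real-time qPCR for NANOG-regulated and keratin genes. CT values were normalized to GAPDH, and dissociation curves checked primer fidelity. n=3 independent experiments, each in technical triplicate; one-way ANOVA.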
In general terms: Real-time PCR tracks product formation cycle by cycle.

The target of assay [3] is NANOG (Homo sapiens, UniProt Q9H9S0). In words: Surface plasmon resonance. The format is binding. A digest of the protocol:
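Purified active NANOG at 50 μg/mL in 10 mM sodium acetate pH 4.5 was amine-coupled (EDC/NHS, ethanolamine block) to a CM5 chip, targeting 5000 RU, with an unmodified reference cell. Runs used Biacore S200 at 25°C, 1% DMSO/1x PBS-P+ at 30 μL/min. Peptide series: ≥5 concentrations, 100 nM–100 μM, plus repeat and zero. Association 180 s, dissociation 600 s, glycine pH 2.5 regeneration. KD by 1:1 Langmuir kinetics.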

For assay [4], the system named is MDA-MB-231 cells. Kind of assay: CellTiter-Glo proliferation. The note with it: MDA-MB-231, increasing concentrations, 72 h. The assay is classed as cell-based. The essentials:
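MDA-MB-231 cells, grown in DMEM with 1 mM sodium pyruvate and 10% heat-inactivated FCS at 37°C and 5% CO₂, were seeded at 1,000 cells/well. They were exposed for 72 h to Antp peptide alone, test peptide or vehicle (1% DMSO in PBS). Cells were lysed with CellTiter-Glo at day 0 and at 72 h, shaken 10 min in the dark, and luminescence was read. Fold change = 72 h value / day 0 value per group.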
In general terms: In ATP-based viability assays light output follows the ATP content of the culture.

Assay [5] relates to MCF7 luminal breast cancer cells. In words: qPCR gene expression. The format is cell-based. The note with it: MCF7, 7 days of treatment, n=3. The essentials:
as §1

For assay [6], the system named is MDA-MB-231. Kind of assay: Tumorsphere-initiation frequency, extreme limiting-dilution assay. The format is cell-based. The settings on record: MDA-MB-231, ELDA, compared to aScr-pep. The essentials:
(§2)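 Cells were treated with vehicle, Antp alone, Antp-tagged scrambled peptide or test peptide. They were plated in duplicate rows at serial dilutions of 1–20 cells/well, one 96-well plate per condition. Medium was serum-free DMEM with 20 ng/ml bFGF, 10 ng/ml EGF, 2% B27 and 10 μg/ml insulin. After 2 weeks, wells were scored sphere-positive or negative by phase-contrast microscopy. Stem-cell frequency was computed by extreme limiting dilution analysis.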

The subject of assay [7] is HCC70 cells. In words: Subcellular fractionation and immunoblotting for FAK and NANOG. The format is cell-based. The settings on record: HCC70, 10 μM, 48 h, immunoblot. A digest of the protocol:
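15×10⁶ HCC70 cells per 15 cm dish were treated 48 h with 10 μM peptide or 1% DMSO vehicle. A commercial kit gave membrane, cytoplasmic and nuclear fractions. 25 μg per fraction was run on 12% SDS-PAGE and transferred to PVDF. Blots were probed for FAK and NANOG, with HRP secondary 3 h at room temperature. Rhodamine anti-actin and Lamin A/C served as loading controls.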
(A western blot detects proteins with antibodies after separation by electrophoresis.)

The test system of assay [8] is MDA-MB-231 luciferase-expressing tumors. The format is in vivo, NSG mice. The settings on record: endpoint tumors. A digest of the protocol:
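MDA-MB-231 cells were made luciferase-expressing by lentivirus and puromycin-selected. 1×10⁶ cells went into the right subcutaneous flank of 6-week-old female NSG mice. At palpability, mice were randomized to 50 μl intratumoral 0.1 mM peptide or vehicle (1% DMSO) every other day for 20 days. Weekly IVIS: D-luciferin 150 mg/kg IP under isoflurane, total flux. Excised tumors were fixed 3 days in 4% PFA, then sectioned and stained (H&E: 7–8 mice/group; IF: 3–4 mice/group, 3 images/mouse). One-way ANOVA.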

In assay [9] the test system is HCC70 cells. In words: qPCR gene expression. The assay is classed as cell-based. The note with it: HCC70, 10 μM, 7 day treatment, compared to aScr-pep. A digest of the protocol: as §1
Assay [10] deals with HCC70. Kind of assay: Tumorsphere-initiation frequency, extreme limiting-dilution assay. The assay is classed as cell-based. The settings on record: HCC70, ELDA, compared to aScr-pep. The essentials:
as §2

Assay [11] relates to MCF7. Described as above. The assay is classed as cell-based. The note with it: MCF7 luminal breast cancer cell line, ELDA, aScr-pep vs aCx26-pep. A digest of the protocol:
as §2

For assay [12], the system named is MDA-MB-468. The description is as above. The format is cell-based. The settings on record: MDA-MB-468, ELDA, compared to aScr-pep. A digest of the protocol: as §2
Setting [13] is: SPR, 25°C, 1% DMSO/1x PBS-P+, 1:1 Langmuir, range given in words.
Where [14] appears, read: MDA-MB-231, 10 μM, 7 day treatment, compared to aScr-pep.
Where [15] appears, read: immunofluorescence, 3–4 mice per group.

Ends that are not written are not given here.

Chain of FAK (Q05397 whole entry): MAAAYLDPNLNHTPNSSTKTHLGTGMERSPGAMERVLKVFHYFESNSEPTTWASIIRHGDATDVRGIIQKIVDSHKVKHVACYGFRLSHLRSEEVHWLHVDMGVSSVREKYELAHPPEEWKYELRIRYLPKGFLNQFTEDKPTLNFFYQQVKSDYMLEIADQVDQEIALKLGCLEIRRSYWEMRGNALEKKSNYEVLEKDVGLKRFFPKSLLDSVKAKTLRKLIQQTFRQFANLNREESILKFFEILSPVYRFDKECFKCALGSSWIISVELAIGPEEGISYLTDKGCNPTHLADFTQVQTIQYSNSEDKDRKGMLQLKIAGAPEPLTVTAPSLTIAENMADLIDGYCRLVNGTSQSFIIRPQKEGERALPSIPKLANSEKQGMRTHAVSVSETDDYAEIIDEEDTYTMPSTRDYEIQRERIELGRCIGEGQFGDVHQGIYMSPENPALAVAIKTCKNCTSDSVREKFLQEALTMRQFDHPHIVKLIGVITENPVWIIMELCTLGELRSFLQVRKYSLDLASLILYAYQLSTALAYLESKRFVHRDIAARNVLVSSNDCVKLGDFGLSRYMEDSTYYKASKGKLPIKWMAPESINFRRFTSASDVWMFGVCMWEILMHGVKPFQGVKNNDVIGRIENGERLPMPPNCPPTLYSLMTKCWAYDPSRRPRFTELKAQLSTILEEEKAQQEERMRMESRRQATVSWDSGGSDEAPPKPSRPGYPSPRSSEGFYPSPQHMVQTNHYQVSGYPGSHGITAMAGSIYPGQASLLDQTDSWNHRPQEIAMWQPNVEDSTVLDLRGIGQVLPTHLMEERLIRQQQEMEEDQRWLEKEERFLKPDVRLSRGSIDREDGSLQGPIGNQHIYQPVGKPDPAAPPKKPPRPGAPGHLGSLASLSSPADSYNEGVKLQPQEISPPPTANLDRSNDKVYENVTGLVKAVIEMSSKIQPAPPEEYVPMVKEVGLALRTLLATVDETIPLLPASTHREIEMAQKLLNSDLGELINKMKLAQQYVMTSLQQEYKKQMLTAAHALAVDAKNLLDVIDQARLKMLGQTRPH
Chain of NANOG (Q9H9S0 whole entry): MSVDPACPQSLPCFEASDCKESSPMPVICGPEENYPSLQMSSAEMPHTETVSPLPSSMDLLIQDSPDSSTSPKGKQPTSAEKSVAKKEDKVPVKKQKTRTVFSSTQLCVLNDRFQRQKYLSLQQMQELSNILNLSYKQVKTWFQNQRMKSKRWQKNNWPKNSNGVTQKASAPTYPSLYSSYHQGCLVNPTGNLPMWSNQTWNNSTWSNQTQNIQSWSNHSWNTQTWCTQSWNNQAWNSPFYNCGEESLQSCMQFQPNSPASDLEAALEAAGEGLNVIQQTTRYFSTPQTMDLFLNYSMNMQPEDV

Consider “Cx26 cytosolic tail: peptide fragment of the Cx26 cytosolic (C-terminal) tail, 11 amino acids (RYCSGKSKKPV-NH2)”, for which, in assay [1] (setting [13]), the “dissociation constant (KD) with FAK” value was “micromolar”. In assay [2], the “expression of NANOG target genes (FABP5, POSTN, NRP2, PIN1, TAGLN)” value is “no significant differences”; the “expression of epithelial cell markers cytokeratin 18 and 19 (KRT18 and KRT19)” value is “no significant differences”. Moreover, the “dissociation constant (KD) with NANOG” value in assay [3] (setting [13]) was “nanomolar”.
Consider RYCSG, for which, in assay [1], the “binding to FAK by SPR (result in words)” value is on record as “sufficient for binding”. The “binding to NANOG by SPR (result in words)” value in assay [3] is listed as “sufficient for binding”.
For “aCx26-pep: peptide containing the Cx26 cytosolic tail sequence tagged with an antennapedia (Antp) leader sequence (RQIKIWFQNRRMKWKKRYCSGKSKKPV-NH2)”, the “cell proliferation (CellTiter-Glo)” value in assay [4] is on record as “not significantly affected”. Further, in [5], the “NANOG target gene expression” value is on record as “did not significantly change” and the cytokeratin gene expression entry is recorded as “did not significantly change”. The “binding to FAK by SPR (result in words)” value in assay [1] is “did not significantly alter”. The tumorsphere frequency entry in [6] is “significantly decreased”. Besides, in assay [7], the “FAK level in the nuclear fraction” value is given as “dramatic decreases” and the “NANOG level in the nuclear fraction” value is reported as “dramatic decreases”. In assay [2] (setting [14]), the “Oct4 mRNA levels” value is listed as “significant decrease” and the Sox2 levels result is given as “did not observe a change”. For the same substance, in [2], the “expression of NANOG target genes (FABP5, POSTN, NRP2, PIN1, TAGLN)” value is “significantly decreased”; the “expression of epithelial cell markers cytokeratin 18 and 19 (KRT18 and KRT19)” value is listed as “significantly increased”. In addition, in assay [8] (setting [15]), the “Ki67 staining (proliferation marker)” value is “decreased”, the “cleaved caspase 3 staining” value is given as “increased” and the “vimentin staining (EMT marker)” value is reported as “decreased”. Besides, the “percent tumor viability (H&E)” value in [8] (vs vehicle or aScr-pep, 7–8 mice per group) is “significantly decreased”. Also, in assay [9], the “Oct4 mRNA levels” value is listed as “significant decrease” and the Sox2 levels result is given as “did not observe a change”. Moreover, in assay [10], the tumorsphere frequency entry was “significantly decreased”. Further, in assay [3], the “binding to NANOG by SPR (result in words)” value was “did not significantly alter”. Besides, the tumorsphere frequency result in [11] was “no significant difference”. Further, in [12], the tumorsphere frequency result was “significantly decreased”.

The values are drawn from article PMC10840808 (Molecular cancer therapeutics, 2024).
